Results from ChEMBL document CHEMBL4052614, “Novel 3',5'-diprenylated chalcones inhibited the proliferation of cancer cells in vitro by inducing cell apoptosis and arresting cell cycle phase” (Eur J Med Chem, 2017).
Calls of active or inactive are those of the source. No cut-off for these calls is given here.

Key:
HEL [1] = experiment: Growth inhibition of HEL cells at 5 umol/L after 48 hrs by MTT assay relative to control; assay type: functional; conditions: Homo sapiens; for inhibition of growth at 5 µM: read-out: GI
In short: (§1)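 Cells kept in DMEM/10% FBS at 37 °C, 5% CO2, seeded at 4×10^3–8×10^3 cells/well, 24 h attachment, then 48 h with compound at 5 µmol/L. MTT (5 mg/mL solution) added for 4 h at 37 °C, formazan taken up in DMSO, A490 read. Percent inhibition as mean ± SD of three independent experiments. Doxorubicin as positive control.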

MDA-MB-231 = experiment: Growth inhibition of human MDA-MB-231 cells at 5 umol/L after 48 hrs by MTT assay relative to control; assay type: functional; conditions: for inhibition of growth at 5 µM: MDA-MB-231, 48 h, read-out: GI; in short: as §1
K562 = experiment: Growth inhibition of human K562 cells at 5 umol/L after 48 hrs by MTT assay relative to control; assay type: functional; conditions: for inhibition of growth at 5 µM: K562, 48 h, read-out: GI; in short: as §1
PC-3 = experiment: Growth inhibition of human PC3 cells at 5 umol/L after 48 hrs by MTT assay relative to control; assay type: functional; conditions: for inhibition of growth at 5 µM: PC-3, 48 h, read-out: GI; in short: as §1
HEL [2] = experiment: Cell cycle arrest in HEL cells assessed as decrease in G2 phase accumulation at 5 umol/L after 48 hrs by propidium iodide staining based flow cytometric method; assay type: functional; conditions: Homo sapiens
In short: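 Cells grown in DMEM with 10% FBS and penicillin/streptomycin at 37 °C, 5% CO2, and passaged at least 3 times after thawing. Treated 48 h at 5 µmol/L, DMSO-treated controls. Harvested by trypsin, PBS-washed, fixed in ice-cold ethanol, blocked 1 h at 4 °C in 5% BSA/PBS, RNase 1 µg/mL 30 min at 37 °C, PI 20 µg/mL final. Phase percentages read from PI histograms. Mean ± SD, three independent experiments.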

HEL [3] = experiment: Induction of apoptosis in HEL cells assessed as necrotic cells at 5 umol/L after 48 hrs by annexin V-FITC/propidium iodide staining based flow cytometry (reference value: 0.3 to 1%); assay type: functional, Homo sapiens
HEL [4] = experiment: Induction of apoptosis in HEL cells assessed as early apoptotic cells at 5 umol/L after 48 hrs by annexin V-FITC/propidium iodide staining based flow cytometry (reference value: 2.6 to 4.2%); assay type: functional, Homo sapiens
HEL [5] = experiment: Induction of apoptosis in HEL cells assessed as late apoptotic cells at 10 umol/L after 48 hrs by annexin V-FITC/propidium iodide staining based flow cytometry (reference value: 1.6%); assay type: functional, Homo sapiens
HEL [6] = experiment: Induction of apoptosis in HEL cells assessed as necrotic cells at 10 umol/L after 48 hrs by annexin V-FITC/propidium iodide staining based flow cytometry (reference value: 0.3%); assay type: functional, Homo sapiens
HEL [7] = experiment: Induction of apoptosis in HEL cells assessed as viable cells at 10 umol/L after 48 hrs by annexin V-FITC/propidium iodide staining based flow cytometry (reference value: 94%); assay type: functional; conditions: Homo sapiens, read-out: Activity
HEL [8] = experiment: Induction of apoptosis in HEL cells assessed as late apoptotic cells at 5 umol/L after 48 hrs by annexin V-FITC/propidium iodide staining based flow cytometry (reference value: 1.6 to 3.3%); assay type: functional, Homo sapiens
HEL [9] = experiment: Induction of apoptosis in HEL cells assessed as viable cells at 5 umol/L after 48 hrs by annexin V-FITC/propidium iodide staining based flow cytometry (reference value: 93.1 to 94%); assay type: functional; conditions: Homo sapiens, read-out: Activity
HEL [10] = experiment: Induction of apoptosis in HEL cells assessed as early apoptotic cells at 10 umol/L after 48 hrs by annexin V-FITC/propidium iodide staining based flow cytometry (reference value: 4.2%); assay type: functional, Homo sapiens
HEL [11] = experiment: Induction of morphological changes in HEL cells assessed as reduction in cell number at 5 umol/L after 48 hrs by inverted fluorescence microscopic analysis; assay type: functional, cell-based; conditions: Homo sapiens
In short: (§2)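 Cells cultured in DMEM/10% FBS at 37 °C, 5% CO2. Exposed 48 h to 5 µmol/L compound alongside DMSO controls. Morphology (cell number, rounding, spacing, apoptotic bodies, spindle shape) observed under an inverted microscope with CCD camera.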

HEL [12] = experiment: Induction of morphological changes in HEL cells assessed as formation of apoptotic bodies at 5 umol/L after 48 hrs by inverted fluorescence microscopic analysis; assay type: functional, cell-based; conditions: Homo sapiens; in short: as §2
HEL [13] = experiment: Cytotoxicity against HEL cells after 48 hrs by MTT assay; assay type: functional, cell-based; conditions: Homo sapiens
In short: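 Cells kept in DMEM/10% FBS at 37 °C, 5% CO2, seeded at 4×10^3–8×10^3 cells/well and left 24 h to adhere. Exposed 48 h to a range of concentrations. MTT (5 mg/mL solution) added for 4 h at 37 °C, formazan dissolved in DMSO, absorbance read at 490 nm. IC50 derived from concentration–inhibition relation. Doxorubicin as positive control.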

CCOc1cc(/C=C/C(=O)c2cc(CC=C(C)C)c(OC)c(CC=C(C)C)c2O)ccc1OC(=O)/C=C/c1ccncc1 was tested, and the “growth inhibition (GI)” value (HEL [1]) was “inactive”, the “growth inhibition (GI)” value (MDA-MB-231) was “inactive” and the “growth inhibition (GI)” value (K562) was “inactive”. The inhibition of growth at 5 µM (PC-3) was 13.5%.
With COc1cc(/C=C/C(=O)c2cc(CC=C(C)C)c(OC)c(CC=C(C)C)c2O)ccc1OC(=O)c1cccnc1 the inhibition of growth at 5 µM (HEL [1]) was 5.7%, the “growth inhibition (GI)” value (MDA-MB-231) was “inactive” and the “growth inhibition (GI)” value (K562) was “inactive”. For the same compound, the inhibition of growth at 5 µM (PC-3) was 23%.
With COc1ccc(/C=C/C(=O)c2cc(CC=C(C)C)c(OC)c(CC=C(C)C)c2O)cc1OC the “growth inhibition (GI)” value (HEL [1]) was “inactive”, the inhibition of growth at 5 µM (MDA-MB-231) was 19% and the inhibition of growth at 5 µM (K562) was 7.5%. For the same compound, the inhibition of growth at 5 µM (PC-3) was 10.6%.
In the case of COc1ccc(/C=C/C(=O)c2cc(CC=C(C)C)c(OC)c(CC=C(C)C)c2O)cc1F, the inhibition of growth at 5 µM (HEL [1]) is reported as 12.3%, the inhibition of growth at 5 µM (MDA-MB-231) is reported as 12.1% and the inhibition of growth at 5 µM (K562) is reported as 19.3%. The “growth inhibition (GI)” value (PC-3) was “inactive”.
In the case of CCOc1cc(/C=C/C(=O)c2cc(CC=C(C)C)c(OC)c(CC=C(C)C)c2O)ccc1O, the inhibition of growth at 5 µM (HEL [1]) is reported as 12.7%, the inhibition of growth at 5 µM (MDA-MB-231) is reported as 33.5% and the inhibition of growth at 5 µM (K562) is reported as 10.2%. It also gave an inhibition of growth at 5 µM (PC-3) of 25.6%.
For COc1cc(/C=C/C(=O)c2cc(CC=C(C)C)c(OC)c(CC=C(C)C)c2O)ccc1OC(=O)c1ccc(N(C)C)cc1, the “growth inhibition (GI)” value (HEL [1]) was “inactive”, the inhibition of growth at 5 µM (MDA-MB-231) was 38.5% and the inhibition of growth at 5 µM (K562) was 8.1%. The inhibition of growth at 5 µM (PC-3) was 36.5%.
For COc1ccc(/C=C/C(=O)c2cc(CC=C(C)C)c(OC)c(CC=C(C)C)c2O)cc1[N+](=O)[O-], the inhibition of growth at 5 µM (HEL [1]) was 85.4%, the Activity (HEL [2]) was “Active” and the Activity (HEL [3]) was 0.8%. It also gave an Activity (HEL [4]) of 5.3%, an Activity (HEL [5]) of 47.6% and an Activity (HEL [6]) of 10.1%. It also gave a viability at 10 µM (HEL [7]) of 30.6%, an Activity (HEL [8]) of 3.9% and a viability at 5 µM (HEL [9]) of 90%. The inhibition of growth at 5 µM (MDA-MB-231) was 23.4%, the Activity (HEL [10]) was 11.6% and the inhibition of growth at 5 µM (K562) was 23%. For the same compound, the Activity (HEL [11]) was “Active”, the Activity (HEL [12]) was “inactive” and the inhibition of growth at 5 µM (PC-3) was 21.2%. For the same compound, the Activity (HEL [13]) was “Dose-dependent effect” and the IC50 (HEL [13]) was 4.35 µM.
In the case of COCOc1ccc(/C=C/C(=O)c2cc(CC=C(C)C)c(OC)c(CC=C(C)C)c2O)cc1OC, the “growth inhibition (GI)” value (HEL [1]) is reported as “inactive”, the inhibition of growth at 5 µM (MDA-MB-231) is reported as 14% and the inhibition of growth at 5 µM (K562) is reported as 3.9%. For the same compound, the inhibition of growth at 5 µM (PC-3) was 17.3%.
C=CCOc1ccc(/C=C/C(=O)c2cc(CC=C(C)C)c(OC)c(CC=C(C)C)c2O)cc1OCC was tested, and the “growth inhibition (GI)” value (HEL [1]) was “inactive”, the inhibition of growth at 5 µM (MDA-MB-231) was 27.7% and the “growth inhibition (GI)” value (K562) was “inactive”. For the same compound, the inhibition of growth at 5 µM (PC-3) was 13.4%.
In the case of COc1ccc(/C=C/C(=O)c2cc(CC=C(C)C)c(OC)c(CC=C(C)C)c2O)cc1Br, the “growth inhibition (GI)” value (HEL [1]) is reported as “inactive”, the inhibition of growth at 5 µM (MDA-MB-231) is reported as 30.2% and the inhibition of growth at 5 µM (K562) is reported as 18.9%. The inhibition of growth at 5 µM (PC-3) was 20.9%.
In the case of CCOc1cc(/C=C/C(=O)c2cc(CC=C(C)C)c(OC)c(CC=C(C)C)c2O)ccc1OCOC, the inhibition of growth at 5 µM (HEL [1]) is reported as 6.3%, the inhibition of growth at 5 µM (MDA-MB-231) is reported as 29.9% and the “growth inhibition (GI)” value (K562) is reported as “inactive”. The inhibition of growth at 5 µM (PC-3) was 13.1%.
COc1cc(/C=C/C(=O)c2cc(CC=C(C)C)c(OC)c(CC=C(C)C)c2O)ccc1OC(=O)Cc1cc2ccccc2[nH]1 was tested, and the “growth inhibition (GI)” value (HEL [1]) was “inactive”, the inhibition of growth at 5 µM (MDA-MB-231) was 28.3% and the “growth inhibition (GI)” value (K562) was “inactive”. For the same compound, the inhibition of growth at 5 µM (PC-3) was 29.9%.
